Measured values published in PMC3027307 (Biochemistry, 2010).

Molecular target: P450-SS9 (cytochrome P450 from Photobacterium profundum strain SS9) (Photobacterium profundum, UniProt Q6LGK6)
Test: absorbance
Type: binding
Procedure, shortened: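 Enzyme at 0.8-1.8 μM was titrated with fatty acids or derivatives, added from 30-140 mM acetone stocks, at 25 °C with stirring in 0.1 M Na-Hepes pH 7.4 with 0.5 mM EDTA. Absorbance spectra were PCA/SVD-resolved into high-spin, low-spin and P420 standards. Kd came from a tight-binding (square-root) equation fit.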

Kd [µM]	SMILES
24.3 ± 8.2	CCCCCCCCCCCCCCCC(=O)O [palmitic acid]
49.5 ± 30	CCCCCCCC/C=C\CCCCCCCC(=O)NCC(=O)O [oleoyl glycine]
0.97 ± 0.42	CCCCCCCCCCCCCC(=O)O [myristic acid]

The remaining lines, values behind:

SMILES	Kd [µM]
CCCCC/C=C\C/C=C\C/C=C\C/C=C\CCCC(=O)NCC(=O)O [arachidonoyl glycine]	16.7 ± 0.1
CCCCC/C=C\C/C=C\C/C=C\C/C=C\CCCC(=O)O [arachidonic acid]	19.2 ± 4.2
